Measurements as given in ChEMBL document CHEMBL3596088, “Deepening the Topology of the Translocator Protein Binding Site by Novel N,N-Dialkyl-2-arylindol-3-ylglyoxylamides” (J Med Chem, 2015).

Key:
[1] = target: Translocator protein (Rattus norvegicus, UniProt P16257); assay: Inhibition of [3H]PK11195 binding to TSPO in rat kidney mitochondrial membranes; type: cell membranes
[2] = species: Rattus norvegicus; assay: Inhibition of [3H]flumazenil binding to benzodiazepine receptor in rat cerebral cortex membranes at 10 uM incubated for 90 mins; type: cell membranes; conditions: Membrane
How it was run: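 Crude rat cerebral cortex membrane fraction from differential centrifugation, washed to remove endogenous GABA. Incubated with 0.4 nM [3H]Ro15-1788 (flumazenil) for 90 min at 0 °C in 50 mM Tris-citrate, pH 7.4. Test compound at 10 μM; result given as percent inhibition of binding.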

Translocator protein, sequence (P16257 whole entry, looked up): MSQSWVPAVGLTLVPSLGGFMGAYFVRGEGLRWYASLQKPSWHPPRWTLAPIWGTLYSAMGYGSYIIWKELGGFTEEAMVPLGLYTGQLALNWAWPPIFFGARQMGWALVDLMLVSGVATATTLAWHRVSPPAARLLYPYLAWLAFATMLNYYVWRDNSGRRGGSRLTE

Row | SMILES | Ki [1] [nM] | inhibition [2] [%]
1 | CCCN(CCC)C(=O)C(=O)c1c(-c2ccsc2)[nH]c2ccccc12 | 1.2 | 0
2 | CCCCCCN(CCCCCC)C(=O)C(=O)c1c(-c2ccc(C(=O)OC)cc2)[nH]c2ccccc12 | 3.3 | 0
3 | CCCCCCN(CCCCCC)C(=O)C(=O)c1c(-c2ccc(O)cc2)[nH]c2ccccc12 | 6.3 | 0
4 | CCCCCCN(CCCCCC)C(=O)C(=O)c1c(-c2ccc(C(=O)O)cc2)[nH]c2ccccc12 | 184 | 0
5 | CCCCCCN(CCCCCC)C(=O)C(=O)c1c(-c2ccc(N)cc2)[nH]c2ccccc12 | 4.2 | 0
6 | CCCN(CCC)C(=O)C(=O)c1c(-c2ccc(-c3ccccc3)cc2)[nH]c2ccccc12 | 0.53 | 0
7 | CCCCN(CCCC)C(=O)C(=O)c1c(-c2ccc(C(=O)OC)cc2)[nH]c2ccccc12 | 2.7 | 0
8 | CCCN(CCC)C(=O)C(=O)c1c(-c2ccc(N)cc2)[nH]c2ccccc12 | 44.4 | 0
9 | CCCCN(CCCC)C(=O)C(=O)c1c(-c2ccc(-c3ccccc3)cc2)[nH]c2ccccc12 | 5.5 | 0
10 | CCCCN(CCCC)C(=O)C(=O)c1c(-c2ccc(C(=O)O)cc2)[nH]c2ccccc12 | 406 | 0
11 | CCN(Cc1ccccc1)C(=O)C(=O)c1c(-c2ccc3ccccc3c2)[nH]c2ccccc12 | 0.51 | 0
12 | CCCN(CCC)C(=O)C(=O)c1c(-c2ccc(O)cc2)[nH]c2ccccc12 | 16.1 | 0
13 | CCCCCCN(CCCCCC)C(=O)C(=O)c1c(-c2ccc(OC)cc2)[nH]c2ccccc12 | 4 | 0
14 | CN1C(=O)CN=C(c2ccc(Cl)cc2)c2cc(Cl)ccc21 | – | 0
15 | CCCCN(CC)C(=O)C(=O)c1c(-c2ccc3ccccc3c2)[nH]c2ccccc12 | 0.51 | 0
16 | CCCCN(C)C(=O)C(=O)c1c(-c2ccc3ccccc3c2)[nH]c2ccccc12 | 0.56 | 0
17 | CCCCN(CCCC)C(=O)C(=O)c1c(-c2ccc(OC)cc2)[nH]c2ccccc12 | 20.3 | 0
18 | CCCN(CCC)C(=O)C(=O)c1c(-c2ccc3ccccc3c2)[nH]c2ccccc12 | – | 0
19 | CCCCN(CCCC)C(=O)C(=O)c1c(-c2ccc(O)cc2)[nH]c2ccccc12 | 25.7 | 0
20 | CCC(C)N(C)C(=O)c1cc2ccccc2c(-c2ccccc2Cl)n1 (configuration not stated) | – | 0
21 | CCCCCCN(CCCCCC)C(=O)C(=O)c1c(-c2ccc3ccccc3c2)[nH]c2ccccc12 | 0.52 | 0
22 | CCCN(CCC)C(=O)C(=O)c1c(-c2ccc(C(=O)O)cc2)[nH]c2ccccc12 | 343 | 0
23 | CCCCN(CCCC)C(=O)C(=O)c1c(-c2ccsc2)[nH]c2ccccc12 | 2.8 | 0
24 | CCCCCCN(CCCCCC)C(=O)C(=O)c1c(-c2ccsc2)[nH]c2ccccc12 | 0.89 | 0
25 | CCCCCN(C)C(=O)C(=O)c1c(-c2ccc3ccccc3c2)[nH]c2ccccc12 | 0.37 | 0
26 | CCCN(CCC)C(=O)C(=O)c1c(-c2ccc(C(=O)OC)cc2)[nH]c2ccccc12 | 3.1 | 0
27 | CCCCN(CCCC)C(=O)C(=O)c1c(-c2ccc3ccccc3c2)[nH]c2ccccc12 | 0.54 | 0
28 | CCCCN(CCCC)C(=O)C(=O)c1c(-c2ccc(N)cc2)[nH]c2ccccc12 | 133 | 0
29 | CCCN(CCC)C(=O)C(=O)c1c(-c2ccc(OC)cc2)[nH]c2ccccc12 | 5.8 | 0
30 | CCCCCCN(CCCCCC)C(=O)C(=O)c1c(-c2ccc(-c3ccccc3)cc2)[nH]c2ccccc12 | 1.8 | 0
